Bioassay records deposited in PubChem by several laboratories.
This is a sample that favours compounds with a hit; in the whole collection about 2.5% have one here.
TRPC4 inh: inhibitors of mouse TRPC4 channel | 300,000 compounds, 0.39% hits | HEK293 TRPC4beta/mu-opioid, DAMGO-evoked Fluo4 calcium flux; active compounds read low | B-score at 10 µM;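 active = B-score over 3 SD under the library average, no early fluorescence shift, positive overall ratio signal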
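Assay system – HEK293 line stably carrying TRPC4beta and mu-opioid receptor · Doses – single dose · Detection – Fluo4 calcium-dye fluorescence, kinetic read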
Platelet DG rel: modulates dense granule release in human platelets; human platelet-rich plasma, SFLLRN dense granule ATP release, luminescence; inhibition, %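 (compounds screened at 7.5 µM in platelet-rich plasma)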; 300,000 compounds, 0.22% hits; AID 1663;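 active = mean replicate score, as percent of positive control, at or above 50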
TRPC4 act: TRPC4 (mouse) channel activation; Q9QUQ5; HEK293 TRPC4beta/mu-opioid, Fluo4 calcium fluorescence; active compounds read high; B-score at 10 µM; 310,000 compounds, 0.49% hits;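 active = B-score above 5 SD of library B-scores, and initial fluorescence ratio not above library mean plus 5 SD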;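 also: positive B-score marks a calcium rise read as TRPC4 activation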
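System – HEK293 cells stably co-expressing mouse TRPC4beta and mu-opioid receptor · Signal – Fluo4 calcium-sensitive dye fluorescence, kinetic, 1 Hz baseline · Benchmarks – buffer (low) and maximal DAMGO (high) · Read-out – B score of integrated fluorescence ratio per well · Incubation – dye loading 45 min room temperature, 110 s kinetic read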
TRPC6 activator: mouse TRPC6 channel activation; Q61143; B-score at 10 µM; HEK293-TRPC6 membrane potential dye fluorescence; active compounds read high; 310,000 compounds, 0.13% hits;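 active = B-score of the integrated fluorescence ratio above library mean plus 3 SD, and starting fluorescence ratio within library mean plus 5 SD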;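 also: higher score means more depolarization so channel activation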
Target sequence (Q61143 whole entry, looked up): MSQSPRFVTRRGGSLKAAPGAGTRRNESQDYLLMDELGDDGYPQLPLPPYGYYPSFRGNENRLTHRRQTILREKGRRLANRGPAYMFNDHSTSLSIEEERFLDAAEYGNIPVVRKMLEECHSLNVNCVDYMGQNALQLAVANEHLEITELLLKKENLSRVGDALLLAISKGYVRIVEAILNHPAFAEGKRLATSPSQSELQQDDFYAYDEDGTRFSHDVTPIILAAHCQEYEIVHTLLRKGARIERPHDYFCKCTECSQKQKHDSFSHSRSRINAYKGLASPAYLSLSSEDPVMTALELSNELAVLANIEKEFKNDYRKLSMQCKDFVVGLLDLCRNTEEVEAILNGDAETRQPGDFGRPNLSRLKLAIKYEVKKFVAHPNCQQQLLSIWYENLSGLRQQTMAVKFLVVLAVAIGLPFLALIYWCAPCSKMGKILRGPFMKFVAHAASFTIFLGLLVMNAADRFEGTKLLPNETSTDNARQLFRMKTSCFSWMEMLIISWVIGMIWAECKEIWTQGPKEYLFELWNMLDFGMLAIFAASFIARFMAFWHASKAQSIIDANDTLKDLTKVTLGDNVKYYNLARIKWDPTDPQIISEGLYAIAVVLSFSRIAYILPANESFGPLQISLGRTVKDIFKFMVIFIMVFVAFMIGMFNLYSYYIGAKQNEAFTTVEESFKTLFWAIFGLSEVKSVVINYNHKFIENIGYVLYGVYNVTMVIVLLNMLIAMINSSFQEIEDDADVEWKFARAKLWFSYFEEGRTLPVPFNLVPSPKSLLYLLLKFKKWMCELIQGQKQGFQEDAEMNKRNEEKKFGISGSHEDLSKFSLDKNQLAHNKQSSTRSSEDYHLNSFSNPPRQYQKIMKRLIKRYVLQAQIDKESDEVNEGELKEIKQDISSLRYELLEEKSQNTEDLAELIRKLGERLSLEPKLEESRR
TRPC4 potent: allosterically enhances the mouse TRPC4 cation channel. 310,000 compounds, 0.42% hits. Q9QUQ5. B-score at 10 µM. AID 2227. HEK293 TRPC4beta/mu-opioid, DAMGO EC20, Fluo-4 Ca2+ flux; active compounds read high;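 active = B-score of calcium response area above 5 SD of library B-scores, with initial fluorescence ratio within 5 SD of library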;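 also: B-score of integrated fluorescence ratio over time as area under calcium response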
TRPC6 inhibitor: mouse TRPC6 channel inhibition; B-score at 10 µM; 310,000 compounds, 1.1% hits; HEK293-TRPC6, membrane potential dye, ACh-evoked depolarization; active compounds read low; Q61143;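 active = B-score under library mean minus 3 SD, initial fluorescence not abnormally high, positive integrated signal ratio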;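 also: B-score derived from integrated fluorescence ratio over the kinetic read; more negative B-score means stronger inhibition of depolarization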
TRPC4 sel inh 2: mouse TRPC4 off-target activity of TRPC6 inhibitors, second screen; 920 compounds, 42% hits; AID 2776; HEK293 TRPC4/MOR, membrane potential dye fluorescence; channel activated by saturating DAMGO dose; inhibition, % at 10 µM; shares compounds with TRPC6 inhibitor;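 active = compounds whose fluorescence signal differed from control wells by over 3 SD, either direction, in both duplicate plates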
TRPC4 spec: selectivity of TRPC6 inhibitors: effect on mouse TRPC4; HEK293 TRPC4/mu-opioid, membrane potential fluorescence; 920 compounds, 61% hits; activity change, negative = inhibition, % at 10 µM; shares compounds with TRPC6 inhibitor; AID 2777;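 active = rise or fall in signal beyond 3 SD of buffer-only wells in both replicate plates, either sign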;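 also: integrated kinetic ratio of fluorescence range over baseline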
HEK293 MPD ctr 2-1: parental HEK293 nonspecific activity of TRPC6 inhibitors, second screen. shares compounds with TRPC6 inhibitor. parental HEK293 membrane potential dye fluorescence; maximal acetylcholine challenge after compound addition. signal change vs control, % at 10 µM. 920 compounds, 31% hits. AID 2779;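 active = membrane potential signal moving either way by over 3 SD of the maximum-effect control, in both duplicate plates, meaning non-specific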
HEK293 MPD ctr-1: parental HEK293 nonspecific activity of TRPC6 inhibitors; membrane potential signal change, % at 10 µM; shares compounds with TRPC6 inhibitor; parental HEK293 membrane potential dye fluorescence; 920 compounds, 60% hits;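 active = membrane potential signal shifting up or down by more than 3 SD of buffer-only wells, on both duplicate plates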
HEK293 MPD ctr-2: parental HEK293 nonspecific activity of TRPC6 modulators; shares compounds with TRPC6 inhibitor; membrane potential dye fluorescence; membrane potential signal change, % at 10 µM; AID 488924; 2,400 compounds, 51% hits;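 active = membrane potential signal moves up or down beyond 5 SD from buffer-only wells, on both duplicate plates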
HEK293 MPD ctr 2-2: second check of TRPC6 modulator effects in parental HEK293 cells; shares compounds with TRPC6 inhibitor; membrane potential dye fluorescence; after compound, maximal acetylcholine stimulation; inhibition, % at 10 µM; 2,400 compounds, 14% hits;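 active = membrane potential signal drops by more than 5 SD from the mean control signal, in both duplicate plates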;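 also: plate controls were acetylcholine ECmax control wells for no effect and buffer only wells for full effect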
TRPC4 ctr mod: tests whether TRPC6 modulators also affect mouse TRPC4; shares compounds with TRPC6 inhibitor; HEK293 TRPC4/mu-opioid, membrane potential fluorescence; percent change from control (negative = decrease, positive = increase), % at 10 µM; 2,400 compounds, 69% hits; AID 488927;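 active = membrane potential signal moved up or down beyond 5 SD of buffer control wells, in both duplicate plates, actives on both sides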;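 also: plate controls were assay buffer wells for no effect and DAMGO maximal-effect wells for full effect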
TRPC4/MOR inh 2: second check of whether TRPC6 modulators also affect mouse TRPC4 | shares compounds with TRPC6 inhibitor | HEK293 TRPC4/mu-opioid, membrane potential dye fluorescence; stimulated with maximal-effect DAMGO | inhibition, % at 10 µM | 2,400 compounds, 55% hits | AID 488928;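 active = drop in membrane potential signal beyond 5 SD of the control wells in both duplicate plates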;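 also: TRPC4 counter screen for TRPC6 hits run under conditions tuned for TRPC6 not TRPC4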
TRPC6 inh conf: confirmation of mouse TRPC6 inhibitors; shares compounds with TRPC6 inhibitor; HEK293-TRPC6, membrane potential dye, ACh-evoked depolarization; inhibition, % at 10 µM; 3,300 compounds, 43% hits; AID 488960;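 active = fluorescence ratio falls more than 5 SD below the full-stimulation control mean, in both duplicate runs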;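 also: integrated fluorescence ratio of peak minus minimum over baseline after agonist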
TRPC6 act conf: confirmation of mouse TRPC6 activators; shares compounds with TRPC6 inhibitor; HEK293-TRPC6 membrane potential dye fluorescence, FDSS; activation, % at 10 µM; 2,800 compounds, 11% hits; AID 488961;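 active = ratio signal rise beyond 5 SD above unstimulated control wells' mean, seen in both duplicate runs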;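 also: plate controls were buffer EC0 wells for no effect and acetylcholine ECmax response for full effect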
An asterisk follows results filed as active; i = inactive; / = no result given; + = active, no number.

SMILES	TRPC4 inh	Platelet DG rel	TRPC4 act	TRPC6 activator	TRPC4 potent	TRPC6 inhibitor	HEK293 MPD ctr-2	HEK293 MPD ctr 2-2	TRPC4 ctr mod	TRPC4/MOR inh 2	TRPC6 inh conf	TRPC6 act conf	others
Cc1ccc(Cl)cc1NC(=O)CC(O)(C(F)(F)F)C(F)(F)F	i	-4.0	i	i	i	-8.14*	/	/	/	/	110.1%*	/	TRPC4 sel inh 2=58.0%*;TRPC4 spec=41.3%*;HEK293 MPD ctr 2-1=-77.0%*;HEK293 MPD ctr-1=28.0%*
N=c1n(CCN2CCOCC2)c2ccccc2n1CC(=O)c1ccc(Cl)c(Cl)c1	i	-1.9	i	i	i	i	/	/	/	/	/	/
Cc1c(CCOC(=O)CC23CC4CC(CC(C4)C2)C3)sc[n+]1Cc1ccccc1	-6*	0.4	i	i	i	-5.27*	i	i	i	39.5%*	56.0%*	i
Nc1nc(SCC(=O)N2CCCc3ccccc32)[nH]c(=O)c1-c1ccccc1	i	0.1	i	i	i	-6.49*	180.5%*	i	34.5%*	i	i	/
C=CCOc1ccc(C(c2c(C(=O)O)[nH]c3ccccc23)c2c(C(=O)O)[nH]c3ccccc23)cc1	i	-6.1	i	i	i	i	/	/	/	/	/	/
COc1ccc(N2CCN(C(=O)Cn3nnc(-c4ccc(OC)c(OC)c4)n3)CC2)cc1	i	-53.8	i	i	i	i	/	/	/	/	/	/
Cc1cc(N2CCN(c3ccccc3)CC2)nc2ccccc12	i	1.2	i	i	i	i	/	/	/	/	/	/
O=C(OCC(=O)N1CCN(C(=O)c2ccco2)CC1)c1cc(-c2cccc(Br)c2)nc2ccccc12	i	0.7	i	i	i	i	/	/	/	/	/	/
CC12CCC(=O)N1C(C(=O)Nc1cc(C(F)(F)F)ccc1N1CCCCC1)CS2 (stereo unspecified)	i	-4.0	i	i	i	i	/	/	/	/	/	/
CCn1cnc2cc(NCc3ccc(Br)cc3)ccc21	i	5.0	i	i	i	-4.99*	i	i	i	40.5%*	40.5%*	i
c1ccc(-c2cn(-c3ccccc3)c3ncnc(N4CCCCC4)c23)cc1	i	-0.8	i	i	i	i	/	/	/	/	/	/
CC(C)CCN(C(=O)Cc1ccc(Cl)c(Cl)c1)c1c(N)n(Cc2ccccc2)c(=O)[nH]c1=O	i	7.1	i	i	i	i	/	/	/	/	/	/
Cc1nnc(-c2ccc(Cl)cc2)nc1NCCN(C)C	i	9.1	i	i	i	-5.02*	i	i	i	i	i	i
Cc1ccc(NC(=O)CN(C)S(=O)(=O)c2cnc[nH]2)c(C)c1	i	-6.1	i	i	i	i	/	/	/	/	/	/
N#Cc1cc(Sc2ccccn2)c([N+](=O)[O-])cc1C#N	i	6.1	i	i	i	-8.28*	/	/	/	/	75.0%*	i	TRPC4 sel inh 2=i;TRPC4 spec=-20.8%*;HEK293 MPD ctr 2-1=-78.0%*;HEK293 MPD ctr-1=-319.5%*
N/C(=N\OC(=O)c1cc(Br)ccc1Cl)c1ccccn1	i	-4.5	i	i	i	i	/	/	/	/	/	/
CC(C)N(CC#CC(O)(c1ccccc1)c1ccccc1)C(C)C	i	-3.4	i	i	i	-6.41*	115.0%*	96.0%*	22.5%*	i	73.0%*	/
CCCCN(C)CCN1C(=O)C2C(C(=O)Nc3ccc(C)cc3)C3C=CC2(O3)C1C(=O)NC1CCCCC1 (stereo unspecified)	i	1.0	i	i	i	i	/	/	/	/	/	/
Cc1cc(N2CCN(C)CC2)n2nc(-c3ccc(Cl)cc3)nc2n1	i	-5.9	i	i	i	-6.94*	-310.0%*	96.5%*	-28.0%*	53.0%*	65.5%*	i
CCN(CC)CCN(C(=O)c1ccc(C(=O)c2ccccc2)cc1)c1nc2c(OC)cccc2s1	i	-9.4	i	i	i	i	/	/	/	/	/	/
N=c1oc2ccccc2cc1C(=O)NC1CCCCCC1	i	5.2	i	i	i	i	/	/	/	/	/	/
COc1cccc(CN(C)C(=O)CSC(C)C(=O)Nc2cc(C)on2)c1OC (stereo unspecified)	i	-3.1	i	i	i	i	/	/	/	/	/	/
Oc1ccccc1N=Cc1c(O)ccc2ccccc12	i	1.3	i	i	i	-5.27*	i	i	38.0%*	i	i	/
CCN(c1ccccc1C)S(=O)(=O)c1cc2c3c(c1)CCC(=O)N3CCC2	i	5.0	i	i	i	i	/	/	/	/	/	/
Cc1ccc(-c2nnn(CC(=O)N3CCN(c4ccccc4)CC3)n2)o1	i	2.7	i	i	i	-5.34*	i	i	i	i	i	i
CCOC(=O)N1CCN(Cc2nc(-c3ccc(Cl)cc3)no2)CC1	i	4.9	i	i	i	-8.88*	/	/	/	/	i	/	TRPC4 sel inh 2=i;TRPC4 spec=i;HEK293 MPD ctr 2-1=i;HEK293 MPD ctr-1=i
COC(=O)c1cc2ccsc2n1Cc1cc(=O)n2ccccc2n1	i	-9.5	i	i	i	-5.76*	i	i	8.5%*	i	56.0%*	i
